Results on three compounds are retold here after paper PMC3422889 (The Journal of organic chemistry, 2009).

Where two headings read alike, the source gives them in different places.

A short description of series [1]: Picosecond pump-probe transient absorption, singlet and triplet lifetimes. In kind it is physicochemical. The note with it: for kpF rate constant for the photo-Favorskii process: calculated as φdis/3τ. The procedure, abridged:
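Transient absorption used the femtosecond pump–supercontinuum probe method. Pump pulses were 266 nm, 1 μJ, <100 fs. The supercontinuum probe spanned 270–690 nm, with both beams focused to 0.2 mm on sample flowing through a 0.4 mm cell. Detection was by photodiode array. Spectra were corrected for chirp and solvent contribution. kpF was taken as φdis/3τ.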

The nature of series [2]: Quantitative photolysis, quantum yields for disappearance. Conditions: for φdis (1-octanol): solvent 1-octanol. It is filed as physicochemical. The procedure, abridged:
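Test compound (1–9 mM) with caffeine or 4-acetamidophenol internal standard was dissolved in water, buffer, salt solution or solvent in quartz tubes. Samples were irradiated in a Rayonet reactor with two 3000 Å lamps, or at 350 nm for the TRIS pH 9.0/LiClO4 case. Aliquots taken every 30 s up to 5 min (<20% conversion) went to LC/UV or LC/MS/MS. Photon flux came from ferrioxalate actinometry. At least three independent runs were done.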

The nature of series [3]: Stern-Volmer quenching with potassium sorbate. It is filed as physicochemical. Conditions: H2O. The procedure, abridged: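 pHP-GABA solutions (0.001–0.01 M) were diluted with potassium sorbate (0–0.1 M) in water. They were photolyzed under the quantum-yield conditions, and GABA-release quantum efficiencies were measured. KSV was the slope of φ0/φ versus [Q]. Triplet lifetime was derived assuming kq equals the diffusion rate, 7.2 × 10^9 […].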

Series [4] is described as follows: Nanosecond flash photolysis, decay of the 340-nm transient. In kind it is physicochemical. The note with it: water containing ca. 10 % ACN.
A short description of series [5]: Effect of H2O on the rate of disappearance of the 390-400 nm band. In kind it is physicochemical. The note with it: CH3CN cosolvent.
For series [6] the following is noted: wholly aqueous solution; cited from earlier work.
The conditions of series [7]: cited from earlier work.

As for `NCCCC(=O)OCC(=O)c1ccc(O)cc1` [compound 1, pHP GABA], in series [1] (H2O), the 1τ singlet lifetime is 2.3 ps, the 3τ triplet lifetime was 0.34 ns and the “kpF rate constant for the photo-Favorskii process” value is on record as 6.00 10^8 s^−1. Also, the “φdis (1-octanol)” value in series [2] is 0.12.

Turning to `NCCCC(=O)OCC(=O)c1ccc(O)c(OC(F)(F)F)c1` [compound 2, CF3O-pHP GABA], the “KSV Stern-Volmer constant” value in series [3] was 20 M⁻¹. This compound also came in with a 3τ triplet lifetime in series [1] (10% CH3CN/H2O, pump-probe) of 0.71 ns. In series [1] (H2O), the 3τ triplet lifetime is reported as 0.46 ns and the “kpF rate constant for the photo-Favorskii process” value was 1.98 10^8 s^−1. Besides, the “kdec decay rate constant of the 340-nm transient” value in series [4] is roughly 6.5e+06 s⁻¹. Besides, in series [2] (10% (v:v) H2O:CH3CN), the “quantum yield in 10% H2O:CH3CN” value is reported as 0.12. In series [2] (dry CH3CN), the “quantum yield in dry CH3CN” value was 0.03. Besides, in series [2], the “φdis (1-octanol)” value is recorded as 0.14. Besides, the “release of the amino acid upon irradiation” value in series [2] (λ > 300 nm, aqueous media, ambient conditions) is given as “quantitatively released”.

As for `CCOP(=O)(OCC)OCC(=O)c1ccc(O)cc1` [pHP diethyl phosphate], the 3kdis in series [5] (74.53 mol % H2O) was 3.30 × 10^9 S^−1; in series [5] (95.14 mol % H2O), 9.95 × 10^9 S^−1; in series [5] (100.00 mol % H2O) it was 1.6 × 10^10 S^−1; in series [7] (0.00 mol % H2O, CH3CN, ref B. Hellrung, J. Wirz unpublished) it was 2.62 × 10^5 S^−1; in series [7] (5.04 mol % H2O, CH3CN cosolvent, ref B. Hellrung, J. Wirz unpublished) it was 2.72 × 10^6 S^−1; in series [7] (7.51 mol % H2O, CH3CN cosolvent, ref B. Hellrung, J. Wirz unpublished), 6.56 × 10^6 S^−1. Besides, the 3kdis is reported as 1.15 × 10^7 S^−1 in series [7] (10.00 mol % H2O, CH3CN cosolvent, ref B. Hellrung, J. Wirz unpublished); 3.84 × 10^7 S^−1 in series [7] (15.03 mol % H2O, CH3CN cosolvent, ref B. Hellrung, J. Wirz unpublished); 1.11 × 10^8 S^−1 in series [7] (24.54 mol % H2O, CH3CN cosolvent, ref Phillips 14); 4.17 × 10^8 S^−1 in series [7] (34.05 mol % H2O, CH3CN cosolvent, ref Phillips 14); 7.81 × 10^8 S^−1 in series [7] (49.38 mol % H2O, CH3CN cosolvent, ref Phillips 14); 1.25 × 10^9 S^−1 in series [7] (55.64 mol % H2O, CH3CN cosolvent, ref Phillips 14). The 3kdis in series [7] (66.11 mol % H2O, CH3CN cosolvent, ref Phillips 14) is on record as 1.89 × 10^9 S^−1; in series [7] (89.77 mol % H2O, CH3CN cosolvent, ref Phillips 14), 3.45 × 10^9 S^−1. For the same compound, the 3τ triplet lifetime in series [6] was 60 ps.
